Bioassay records: PubChem BioAssay, several laboratories
T cell modulator: T cell immune modulators affecting CD8 T cell-vesicle binding; response (vesicle binding), % at 7 µM; AID 2052; 330,000 compounds, 0.068% hits; 2C CD8+ T cell-vesicle binding, flow cytometry; hits give low values;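 active means response, share of CD8 T cells binding vesicles, and their 90th percentile fluorescence all below set limits, cut at about 80% in these data, passing the limit was not always enough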;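 further: values below 100% mean blocked vesicle binding to the CD8+ T cells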
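incubation = binding step 1.5 h, 37 °C, antibody labelling 20 min, ice | test system = 2C mouse CD8+ T cells | read-out basis = percent CD8+ FL2 mean versus row control | controls = Peptide-free naked vesicles (low) and QL9 vesicles with 0.7% DMSO vehicle (high) | detection = flow cytometry of vesicle-bound cells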
NR3A LBD binder: modulates the human NR3A ligand-binding domain | NR3A LBD differential scanning fluorimetry, Tm shift; 0% = protein alone, 100% = glycine-bound protein | Tm shift relative to glycine control, % at 25 µM | 340,000 compounds, 2.5% hits;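 active means melting temperature shift of at least 10% of the positive control shift, at one fixed dose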
GASC-1 inh: blocks human GASC-1 demethylase activity | GST-JMJD2C(1-420) H3K9me3 demethylation, DELFIA europium | inhibition, % at 2.35 µM | 330,000 compounds, 0.069% hits | Q9H3R0;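 active means more than half of a compound's replicate wells show inhibition beyond 50%, single wells judged on their own value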;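 further: signal counts dimethyl H3K9 product captured on neutravidin plate; 0% = median of DMSO wells and 100% = 0.3 times that DMSO median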
Rtt109 Vps75: C. albicans Rtt109 histone acetyltransferase inhibition | 330,000 compounds, 0.16% hits | AID 540336 | inhibition, % at 34.9 µM | Q5AAJ8 | purified Rtt109/Vps75, ThioGlo CoA-SH fluorescence, 4 h;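 active means inhibition of at least 50% in every replicate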
Target sequence (Q5AAJ8 whole entry, looked up): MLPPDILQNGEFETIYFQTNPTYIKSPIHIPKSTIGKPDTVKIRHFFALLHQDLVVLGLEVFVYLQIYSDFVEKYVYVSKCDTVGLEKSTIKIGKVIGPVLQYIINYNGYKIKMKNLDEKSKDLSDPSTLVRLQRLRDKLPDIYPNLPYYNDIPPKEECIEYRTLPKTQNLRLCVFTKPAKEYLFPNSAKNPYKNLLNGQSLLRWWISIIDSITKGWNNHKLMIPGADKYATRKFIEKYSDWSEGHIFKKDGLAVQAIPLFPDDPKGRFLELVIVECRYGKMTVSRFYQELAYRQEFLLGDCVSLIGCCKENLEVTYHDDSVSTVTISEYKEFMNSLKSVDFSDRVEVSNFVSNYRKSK
Starred values were filed as active, the others as inactive; i = inactive; x = not tested or not shown. An excerpt weighted towards active compounds, which were near 2.8% of everything screened.

SMILES	T cell modulator	NR3A LBD binder	GASC-1 inh	Rtt109 Vps75
Cc1ccc(-c2csc(NC(=O)c3cccc(S(=O)(=O)N4CCN(C)CC4)c3)n2)cc1	150	-3	5	x
COc1cc2ncc(S(=O)(=O)c3ccccc3)c(N3CCCC(C)C3)c2cc1OC (stereo not given)	464	15*	6	11
CCCCNC(=S)NCC(c1ccccc1)c1c[nH]c2ccccc12 (stereo not given)	i	30*	34	-16
C=C(C)C(O)Cc1c(OC)ccc(C(=O)/C=C/c2ccc(O)cc2)c1O (stereo not given)	252	25*	x	10
CC1CCCN(S(=O)(=O)c2ccc(NC(=O)[C@@H]3CCCN3C(=O)c3cccs3)cc2)C1 (stereo not given in full)	400	-6	-20	7
NC(=O)c1ccccc1NC(=O)CCCCCn1nnc2ccccc2c1=O	256	12*	-10	5
CCNC(=O)COC(=O)c1ccc(-n2nc(C)cc2C)cc1	218	-2	22	-6
COc1cc(OC)c(NC(=O)c2cc3ccccc3cc2O)cc1Cl	x	26*	x	2
Cc1ccc(S(=O)(=O)N2CCC(C(=O)OCC(=O)N3CCCC3=O)CC2)cc1C	164	2	-2	-8
Cc1c(/C=N/NC(=O)c2ccccc2O)c2ccccn2c1C(=O)c1ccc(F)cc1	328	14*	5	-3
Cc1ccc(-c2cc(C(=O)Nc3cccnc3)[nH]n2)c(O)c1C	311	28*	-4	-12
O=C(Nc1ccc(Cl)c(Cl)c1)Nc1ccc(Br)cc1F	210	40*	11	0
Cc1ccccc1C(=O)N1CCC(C(=O)Nc2ccccn2)CC1	286	0	10	-3
COC(=O)c1cc(NC(=O)COC(=O)CN2C(=O)C3CC=CCC3C2=O)cc(C(=O)OC)c1 (stereo not given)	x	1	x	-5
Cc1ccc(C)c(NC(=O)CN(C)C(=O)c2cccc(S(=O)(=O)N3CCCC3)c2)c1	x	-2	x	9
NC(=O)C1CCCN1S(=O)(=O)c1ccc2ccccc2c1 (stereo not given)	394	-1	-3	10
COc1nccnc1NS(=O)(=O)c1ccc(N)cc1	x	2	-13	11
Cc1ccc(CNC(=O)C(=O)NCC2OCCN2C(=O)c2cccs2)cc1 (stereo not given)	146	15*	-10	0
O=C(NCCc1c[nH]c2ccccc12)c1cc([N+](=O)[O-])cc([N+](=O)[O-])c1	511	-1	-7	3
Cc1ccc(OCCCC(=O)Nc2ccc(S(=O)(=O)N3CCOCC3)cc2)cc1	390	28*	2	11
Cc1ccc(S(=O)(=O)CCC(=O)N(C)C2CCCCC2)cc1	293	-1	-141	-4
COc1ccc(Br)cc1CN(C)CC(=O)NCc1ccc(F)cc1	25	0	53*	1
N#Cc1c(N)[nH]c2ccc(Sc3ccccc3)cc12	x	109*	x	3
CN1CCN(S(=O)(=O)c2ccc(NC(=O)C(C)(C)C)cc2)CC1	249	11*	14	-10
Cc1ccc2[nH]c3nc(N/N=C/c4cccc(O)c4)nnc3c2c1	265	10*	-5	-1
SMILES	T cell modulator	NR3A LBD binder	GASC-1 inh	Rtt109 Vps75
COc1ccccc1-c1noc(CCC(=O)Nc2cccc(C)c2)n1	316	14*	-2	3
C[C@H]1CC[C@]2(O[C@@H](CCO)C[C@H](O)[C@H]2O)O1	505	-2	10	2
CC(=O)c1ccccc1NC(=O)COC(=O)c1cc(C)oc1C	334	7	12	-4
CCOc1ccc(NC(=O)CN(C)CC(=O)Nc2cc(Cl)ccc2C#N)cc1OCC	247	2	60*	11
C=CC[C@H](CC(=O)N(CCO)Cc1ccccc1)C(=O)NC[C@H](OC(=O)[C@@H](CC=C)Cc1ccc(F)cc1)c1ccccc1	224	1	-61	10
CCC1Nc2ncnc(N3CCN(c4ccccc4)CC3)c2N(Cc2ccc(Br)cc2)C1=O (stereo not given)	491	-4	0	-4
CN(CCOc1ccccc1)C(=O)c1ccc(F)c(S(=O)(=O)N2CCOCC2)c1	385	1	46	0
Cc1ccc(C)c(OCCC(=O)Nc2cccc(S(=O)(=O)NC3=NCCCCC3)c2)c1	i	1	-11	10
CCC1CCc2c(sc(NC(=O)CSc3nc(-c4ccco4)cc(C(F)(F)F)n3)c2C#N)C1 (stereo not given)	221	12*	5	-1
CCCNc1c(NC(=O)c2ccc3c(c2)OCO3)c(=O)oc2ccccc12	127	-1	5	-8
COc1ccc(NC(=S)Nc2ccc(OCc3ccccc3)cc2)c(OC)c1	230	10*	45	2
CC(=O)Nc1ccc(S(=O)(=O)NC2(c3ccccc3)C(=O)N(C)C(=O)N(C)C2=O)cc1	x	-3	x	0
Cc1ccc2nc(Cl)c(/C=N/NC(=O)c3ccccc3O)cc2c1	320	20*	1	-8
Cc1ccc(Oc2ccc(-c3nc(N)nc(N)n3)cc2)cc1C	455	14*	-2	3
CC1CCC2(CC1)NC(=S)N(C(C)(C)C)N2 (stereo not given)	347	1	-21	21
Cc1noc(NS(=O)(=O)c2ccc(NC(=O)Nc3ccc(Cl)c(Cl)c3)cc2)c1C	616	36*	3	18
CCCCCCc1ccc(-c2ncc(N)cn2)cc1	x	11*	-9	7
CCN(C(=O)CSc1nnc(COc2cccc(C)c2)o1)c1nc(C)cs1	233	-1	-7	-13
N#Cc1c(N)nc(-c2ccccc2)nc1-c1ccccc1	47	10*	-4	-1
Cc1ccc(C(=O)Nc2ccccc2OC(F)F)cc1	442	13*	6	-2
Cc1ccccc1C(=O)NNC(=S)Nc1cccc(C(F)(F)F)c1	146	-8	4	-1
COc1cc(/C=N/NC(=O)Cn2nc([N+](=O)[O-])cc2C)cc(Br)c1OCc1ccccc1	336	9	-5	-4
O=C(NCCOC(=O)c1ccccc1)c1ccc([N+](=O)[O-])cc1	252	0	-13	-2
CC(OC(=O)CCCC(=O)Nc1ccccc1)C(=O)c1ccccc1 (stereo not given)	204	-2	7	-4
CCc1cccc2c(/C=N/NC(=O)c3cccc(S(=O)(=O)Nc4ccccc4Cl)c3)c[nH]c12	194	27*	5	-3
O=C1OCCN1C(=O)[C@H]1[C@H](c2ccc(F)cc2)C(c2cccc(Cl)c2)=NN1c1ccc(Br)cc1	x	25*	x	21
CN(CC(=O)Nc1ccc(Cl)c(S(=O)(=O)N2CCOCC2)c1)C(=O)c1ccc(C#N)cc1	318	1	x	0
Cc1ccc(NC(=O)Cn2nnc(C(=O)NCc3cccs3)c2N)cc1Cl	i	16*	5	-11
Cc1cc(C)c2c(N)c(C(=O)Nc3ncc(C)s3)sc2n1	410	-8	x	-9
COc1cc(NS(=O)(=O)c2c(C)[nH]c(C)c2C(=O)N2CCCC2)cc(OC)c1OC	284	0	4	-5
